Results of several laboratories.
Protocols differ between the studies behind these lines.
Target: Carbonic anhydrase 2 (CA2, Homo sapiens, UniProt P00918)
Observed: enzyme activity
Action: inhibitor

SMILES	technique	quantity	value
O=C(Nc1ccc2c(c1)C=CCP(=O)(O)O2)c1ccc([N+](=O)[O-])cc1	stopped-flow	Ki	> 10000 nM
NC(=S)N/N=C1/c2ccccc2[C@@H]2[C@H]1[C@@H](c1ccc(C(F)(F)F)cc1)[C@H](C(=O)c1ccc(C(F)(F)F)cc1)[C@H]2c1ccc(C(F)(F)F)cc1 (racemic)	absorbance	IC50	551 nM
CC(C)c1cc2c(c(O)c1O)[C@@]13CCCC(C)(C)[C@@H]1[C@H](OC3=O)[C@H]2O		IC50	4.18 nM
O=C(Nc1ccc2c(c1)C=CCP(=O)(O)O2)c1cccs1	stopped-flow	Ki	> 10000 nM
CC(C)c1cc2c(c(O)c1O)[C@@]13CCCC(C)(C)[C@@H]1C[C@@H]2OC3=O		Ki	8.8 nM
O=C(Nc1ccc2c(c1)C=CCP(=O)(O)O2)c1ccc(Cl)cc1	stopped-flow	Ki	> 10000 nM
Cc1c(Cl)c(=O)oc2cc(OCCCC[Se]C#N)ccc12	stopped-flow	Ki	> 100000 nM
NC(=S)N/N=C1/c2ccccc2[C@@H]2[C@H]1[C@@H](c1ccccc1)[C@H](C(=O)c1ccccc1)[C@H]2c1ccccc1 (racemic)	absorbance	IC50	1330 nM
CC(C)c1cc2c(c(O)c1O)[C@@]13CCCC(C)(C)[C@@H]1[C@@H](O)[C@@H]2OC3=O		Ki	3.57 nM
NC(=S)N/N=C1/c2ccccc2[C@@H]2[C@H]1[C@@H](c1ccc(Cl)cc1)[C@H](C(=O)c1ccc(Cl)cc1)[C@H]2c1ccc(Cl)cc1 (racemic)	absorbance	IC50	298 nM
N#C[Se]CCCCOc1ccc2c(-c3ccccc3)cc(=O)oc2c1	stopped-flow	Ki	> 100000 nM
COc1ccc(C(=O)[C@@H]2[C@@H](c3ccc(OC)cc3)[C@@H]3c4ccccc4/C(=N/NC(N)=S)[C@@H]3[C@H]2c2ccc(OC)cc2)cc1 (racemic)	absorbance	IC50	992 nM
O=C(Nc1ccc2c(c1)C=CCP(=O)(O)O2)c1ccco1	stopped-flow	Ki	> 10000 nM
CC(C)c1cc2c(c(O)c1O)[C@@]1(C(=O)O)CCCC(C)(C)[C@@H]1CC2		IC50	3.77 nM
Cc1ccc([C@H]2[C@H](C(=O)c3cccs3)[C@@H](c3cccs3)[C@@H]3c4ccccc4/C(=N/NC(N)=S)[C@@H]32)cc1 (racemic)	absorbance	IC50	562 nM
